Active and inactive are the calls of the source. The rule behind the calls is not given here.
Assays:
Zea mays = experiment: Selectivity for maize histone deacetylase 1A over maize histone deacetylase 1B
Plasma [1] = experiment: Stability in rat plasma at 25 ug/ml; type: ADME, cell-free
Procedure, shortened: (§1)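 Compounds were dissolved in blank rat plasma (1 mg/mL stock) and serially diluted with plasma. Samples were incubated at 37 °C and sampled at several times. Proteins were precipitated with two volumes of acetonitrile and spun at 16,000 rpm for 5 min, and the supernatant was analysed by HPLC.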

Plasma [2] = experiment: Stability in rat plasma at 100 ug/ml; type: ADME, cell-free; procedure, shortened: as §1
U-937 [3] = experiment: Cell cycle arrest in human U937 cells assessed as accumulation at S phase at 5 uM after 24 hrs by flow cytometry; type: functional, cell-based
Procedure, shortened: (§2)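 U937 cells were grown in RPMI with 10% FCS, penicillin/streptomycin, amphotericin-B, 10 mM Hepes and 2 mM glutamine, and held at 200,000 cells/mL. Cells were treated 24 h with compounds in DMSO. 2.5×10^5 cells were resuspended in hypotonic buffer (0.1% Triton X-100, 0.1% sodium citrate, 50 µg/mL PI, RNase A) for 30 min in the dark, then analysed by flow cytometry. Values are means of independent duplicates.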

Histone deacetylase 1 = Histone deacetylase 1 (Homo sapiens, UniProt Q13547); experiment: Inhibition of human recombinant HDAC1 using Fluor de Lys as substrate by fluorimetric assay
Procedure, shortened: (§3)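 Purified recombinant HDAC1 or HDAC4 was incubated with acetylated-lysine Fluor de Lys substrate, with or without inhibitor. Developer was then added to give the fluorophore, and fluorescence was read. IC50 values are means of at least three experiments. SI is IC50(HDAC1)/IC50(HDAC4).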

Histone deacetylase 4 = Histone deacetylase 4 (Homo sapiens, UniProt P56524); experiment: Inhibition of human recombinant HDAC4 using Fluor de Lys as substrate by fluorimetric assay; procedure, shortened: as §3
Homo sapiens = species: Homo sapiens; experiment: Selectivity index, ratio of IC50 for human recombinant HDAC1 to IC50 for human recombinant HDAC4; procedure, shortened: as §3
PC-3 = experiment: Antiproliferative activity against human PC3 cells after 48 hrs by MTT assay; type: functional, cell-based; settings: PC-3, 48 h
Procedure, shortened: (§4)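 Cells seeded at 4000/well; compounds (10 mg/mL DMSO stock, diluted in medium) added 24 h after seeding, in duplicate. Incubation 48 h at 37 °C, 5% CO2. MTT (20 µL of 5 mg/mL in PBS) then added for 4 h at 37 °C, and the signal read at 570 nm.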

HCT-116 = experiment: Antiproliferative activity against human HCT116 cells after 48 hrs by MTT assay; type: functional, cell-based; settings: HCT-116, 48 h; procedure, shortened: as §4
A549 = experiment: Antiproliferative activity against human A549 cells after 48 hrs by MTT assay; type: functional, cell-based; settings: A549, 48 h; procedure, shortened: as §4
HepG2 = experiment: Antiproliferative activity against human HepG2 cells after 48 hrs by MTT assay; type: functional, cell-based; settings: HepG2, 48 h; procedure, shortened: as §4
[4] = molecular target: T1, Protein deacetylase HDAC6 (Homo sapiens) (UniProt Q9UBN7); experiment: Inhibition of HDAC6 in human U937 cells assessed as induction of alpha-tubulin acetylation after 24 hrs by Western blot analysis; type: cell-based; settings: U-937
T1 sequence (whole entry): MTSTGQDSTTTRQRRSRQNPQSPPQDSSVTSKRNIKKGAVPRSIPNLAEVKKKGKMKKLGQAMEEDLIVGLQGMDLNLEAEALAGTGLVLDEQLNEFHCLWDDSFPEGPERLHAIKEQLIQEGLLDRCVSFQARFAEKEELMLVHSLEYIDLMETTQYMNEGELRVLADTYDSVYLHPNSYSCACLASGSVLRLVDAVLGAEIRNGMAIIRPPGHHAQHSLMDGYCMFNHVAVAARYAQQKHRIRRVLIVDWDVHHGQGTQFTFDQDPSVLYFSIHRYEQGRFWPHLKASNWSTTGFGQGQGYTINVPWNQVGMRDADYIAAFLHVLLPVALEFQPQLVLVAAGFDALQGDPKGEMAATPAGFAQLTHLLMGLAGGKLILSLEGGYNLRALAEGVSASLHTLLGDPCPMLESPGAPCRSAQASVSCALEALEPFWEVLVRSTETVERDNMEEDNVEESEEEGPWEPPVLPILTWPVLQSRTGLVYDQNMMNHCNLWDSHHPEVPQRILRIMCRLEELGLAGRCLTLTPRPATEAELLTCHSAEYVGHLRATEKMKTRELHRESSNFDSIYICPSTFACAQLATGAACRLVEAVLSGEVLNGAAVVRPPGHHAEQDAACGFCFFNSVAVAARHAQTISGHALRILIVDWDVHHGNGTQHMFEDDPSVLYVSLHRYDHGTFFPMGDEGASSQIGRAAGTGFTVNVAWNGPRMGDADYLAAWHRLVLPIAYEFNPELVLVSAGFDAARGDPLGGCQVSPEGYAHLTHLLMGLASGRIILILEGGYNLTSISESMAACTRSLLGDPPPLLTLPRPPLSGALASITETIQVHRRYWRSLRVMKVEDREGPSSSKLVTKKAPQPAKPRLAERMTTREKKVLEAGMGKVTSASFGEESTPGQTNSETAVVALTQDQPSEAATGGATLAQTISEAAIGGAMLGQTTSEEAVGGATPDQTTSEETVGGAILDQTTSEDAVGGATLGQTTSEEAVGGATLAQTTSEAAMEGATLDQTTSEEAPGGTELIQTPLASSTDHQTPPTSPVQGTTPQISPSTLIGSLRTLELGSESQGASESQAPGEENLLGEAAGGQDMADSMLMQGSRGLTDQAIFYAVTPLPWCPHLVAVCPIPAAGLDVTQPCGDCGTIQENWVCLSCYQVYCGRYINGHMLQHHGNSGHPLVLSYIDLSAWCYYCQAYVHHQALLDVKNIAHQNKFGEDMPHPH
Procedure, shortened: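 U937 cells were treated for 24 h. Total protein extract (50 µg) was run on a 10% polyacrylamide gel and blotted for acetylated α-tubulin (1:500), with total ERK as the loading control.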

U-937 [5] = experiment: Induction of p21waf1/CIP1 expression in human U937 cells after 24 hrs by Western blot analysis; type: functional, cell-based
Procedure, shortened: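 U937 cells were treated for 24 h. Total protein extracts (50 µg) were run on a 15% polyacrylamide gel and blotted for p21 (1:500), with tubulin as the loading control.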

[6] = Inhibition of HDAC
U-937 [7] = experiment: Induction of apoptosis in human U937 cells assessed as caspase 3 activation at 5 uM after 30 hrs by FACS analysis; type: functional, cell-based
Procedure, shortened: (§5)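 U937 cells were grown in supplemented RPMI at 200,000 cells/mL. Compounds in DMSO were given at 5 µM for 24 h or 30 h, or at 0.5 µM for 28 h. Apoptosis was analysed by FACS. Values are means of independent duplicates.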

U-937 [8] = experiment: Increase in granulocytic differentiation in human U937 cells assessed as CD11c expression at 5 uM after 30 hrs by FACS analysis; type: functional, cell-based
Procedure, shortened: (§6)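 U937 cells were grown in RPMI with 10% FCS, 10 mM Hepes and 2 mM glutamine at 200,000 cells/mL. Compounds in DMSO were given for 30 h (5 µM) or 28 h (0.5 µM). Cells were stained for surface antigen for 30 min at 4 °C in the dark, washed, and resuspended in PBS with propidium iodide. PI-positive cells were excluded from the FACS analysis. Values are means of independent quadruplicates.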

U-937 [9] = experiment: Induction of monocytic differentiation in human U937 cells assessed as CD14 expression at 5 uM after 30 hrs by FACS analysis; type: functional, cell-based; procedure, shortened: as §6
Histone deacetylase = experiment: Inhibition of human recombinant HDAC by fluorimetric assay; type: protein assay
U-937 [10] = experiment: Increase in granulocytic differentiation in human U937 cells assessed as CD11c expression at 0.5 uM after 28 hrs by FACS analysis; type: functional, cell-based; procedure, shortened: as §6
U-937 [11] = experiment: Induction of apoptosis in human U937 cells assessed as caspase 3 activation at 0.5 uM after 28 hrs by FACS analysis; type: functional, cell-based; procedure, shortened: as §5
U-937 [12] = experiment: Cell cycle arrest in human U937 cells assessed as accumulation at G1 phase at 5 uM after 24 hrs by flow cytometry; type: functional, cell-based; procedure, shortened: as §2
U-937 [13] = experiment: Induction of apoptosis in human U937 cells assessed as caspase 3 activation at 5 uM after 24 hrs by FACS analysis; type: functional, cell-based; procedure, shortened: as §5

Chain of Histone deacetylase 1 (Q13547 whole entry): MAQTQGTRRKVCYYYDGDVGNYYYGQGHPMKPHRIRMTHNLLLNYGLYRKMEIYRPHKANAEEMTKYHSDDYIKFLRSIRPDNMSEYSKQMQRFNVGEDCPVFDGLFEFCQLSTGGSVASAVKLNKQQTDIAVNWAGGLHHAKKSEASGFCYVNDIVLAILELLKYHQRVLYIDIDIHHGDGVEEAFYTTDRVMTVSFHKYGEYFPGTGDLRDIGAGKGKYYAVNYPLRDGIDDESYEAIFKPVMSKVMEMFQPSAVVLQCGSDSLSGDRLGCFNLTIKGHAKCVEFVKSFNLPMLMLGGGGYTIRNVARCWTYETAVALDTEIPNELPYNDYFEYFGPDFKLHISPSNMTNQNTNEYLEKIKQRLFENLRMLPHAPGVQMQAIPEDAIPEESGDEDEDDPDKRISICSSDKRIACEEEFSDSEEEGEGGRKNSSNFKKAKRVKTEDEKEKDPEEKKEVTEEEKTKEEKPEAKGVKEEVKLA
Chain of Histone deacetylase 4 (P56524 whole entry): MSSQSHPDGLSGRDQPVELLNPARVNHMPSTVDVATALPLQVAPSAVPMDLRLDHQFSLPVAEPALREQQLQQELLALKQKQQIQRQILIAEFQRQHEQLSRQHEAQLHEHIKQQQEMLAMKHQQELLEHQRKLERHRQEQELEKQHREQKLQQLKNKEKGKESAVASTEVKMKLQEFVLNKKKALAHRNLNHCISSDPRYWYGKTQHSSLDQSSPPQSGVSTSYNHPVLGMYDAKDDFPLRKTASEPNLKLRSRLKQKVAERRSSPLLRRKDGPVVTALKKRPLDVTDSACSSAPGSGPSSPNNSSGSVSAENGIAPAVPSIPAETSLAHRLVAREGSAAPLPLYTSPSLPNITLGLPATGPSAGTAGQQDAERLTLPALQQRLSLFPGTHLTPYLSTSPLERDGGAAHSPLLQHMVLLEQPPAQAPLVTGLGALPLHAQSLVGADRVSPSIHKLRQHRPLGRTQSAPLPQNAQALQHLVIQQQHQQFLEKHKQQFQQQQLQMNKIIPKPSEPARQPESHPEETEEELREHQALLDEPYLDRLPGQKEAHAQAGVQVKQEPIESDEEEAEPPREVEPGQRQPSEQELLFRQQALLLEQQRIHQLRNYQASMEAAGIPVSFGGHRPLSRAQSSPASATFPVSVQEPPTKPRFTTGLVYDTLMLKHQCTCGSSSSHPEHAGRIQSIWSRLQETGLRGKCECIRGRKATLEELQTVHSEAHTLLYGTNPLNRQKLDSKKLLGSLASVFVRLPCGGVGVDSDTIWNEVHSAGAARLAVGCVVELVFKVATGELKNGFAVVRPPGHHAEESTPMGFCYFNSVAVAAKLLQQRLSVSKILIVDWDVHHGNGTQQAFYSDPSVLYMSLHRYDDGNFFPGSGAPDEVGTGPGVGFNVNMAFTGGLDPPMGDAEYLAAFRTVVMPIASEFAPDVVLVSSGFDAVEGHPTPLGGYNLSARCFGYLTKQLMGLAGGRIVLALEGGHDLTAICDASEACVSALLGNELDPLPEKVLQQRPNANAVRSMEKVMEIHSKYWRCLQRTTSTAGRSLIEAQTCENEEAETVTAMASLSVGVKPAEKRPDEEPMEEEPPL

For `Cn1cc(/C=C/C(=O)c2cccc(F)c2)cc1/C=C/C(=O)NO`, the Selectivity ratio (Zea mays) was 176.

In the case of `O=C(/C=C/c1ccc(/C=C/C(=O)c2ccccc2)o1)NO`, the Stability (Plasma [1]) is reported as “Stable”, the Stability (Plasma [2]) is reported as “Stable” and the Activity (U-937 [3]) is reported as “Active”. For the same molecule, the IC50 (Histone deacetylase 1) was 11.5 µM, the IC50 (Histone deacetylase 4) was 22.8 µM and the Ratio IC50 (Homo sapiens) was 0.5. The IC50 (PC-3) was 13.3 µM, the IC50 (HCT-116) was 2.89 µM and the IC50 (A549) was 20.2 µM. For the same molecule, the IC50 (HepG2) was 12.1 µM, the Activity [4] was “Active” and the Activity (U-937 [5]) was “Active”.

Molecule `O=C(/C=C/C=C/C=C/c1ccccc1)NO` has an IC50 [6] of 1.8 µM.

For `O=C(NO)c1ccc(/C=C/c2ccccc2)o1`, the Stability (Plasma [1]) was “Stable”, the Stability (Plasma [2]) was “Stable” and the Activity (U-937 [7]) was “Active”. For the same molecule, the Activity (U-937 [8]) was “Active”, the Activity (U-937 [9]) was “inactive” and the IC50 (Histone deacetylase 1) was 49.1 µM. It also gave an IC50 (Histone deacetylase 4) of 47.2 µM, a Ratio IC50 (Homo sapiens) of 1.04 and an IC50 (PC-3) of 40.4 µM. It also gave an IC50 (HCT-116) of 2.49 µM, an IC50 (A549) of 32.5 µM and an IC50 (HepG2) of 12.8 µM.

With `O=C(CCCCCCC(=O)Nc1ccccc1C(=O)NO)Nc1ccccc1` the IC50 (Histone deacetylase 1) was 0.59 µM, the IC50 (Histone deacetylase 4) was 0.55 µM and the Ratio IC50 (Homo sapiens) was 1.01. It also gave an IC50 (PC-3) of 8.17 µM, an IC50 (HCT-116) of 2.69 µM and an IC50 (HepG2) of 63.5 µM. The IC50 (Histone deacetylase) was 0.042 µM.

For `COc1cc(/C=C/c2ccc(C(=O)NO)o2)ccc1OCc1ccccc1`, the Activity (U-937 [10]) was “Active”, the Activity (U-937 [11]) was “Active” and the IC50 (Histone deacetylase 1) was 13.4 µM. It also gave an IC50 (Histone deacetylase 4) of 10.2 µM, a Ratio IC50 (Homo sapiens) of 1.3 and an IC50 (PC-3) of 1.2 µM. It also gave an IC50 (A549) of 50.3 µM, an IC50 (HepG2) of 30.9 µM and an IC50 (Histone deacetylase) of 1.89 µM.

With `O=C(NO)c1ccc(/C=C/c2ccccc2O)o1` the Activity (U-937 [7]) was “Active”, the Activity (U-937 [8]) was “Active” and the Activity (U-937 [9]) was “inactive”. The IC50 (Histone deacetylase 1) was 47.1 µM, the IC50 (Histone deacetylase 4) was 74.2 µM and the Ratio IC50 (Homo sapiens) was 0.63. The IC50 (PC-3) was 91.3 µM, the IC50 (HCT-116) was 5.1 µM and the IC50 (A549) was 79.2 µM. The IC50 (HepG2) was 54 µM.

With `O=C(NO)c1ccc(/C=C/c2ccc(O)cc2)o1` the Activity (U-937 [7]) was “Active”, the Activity (U-937 [8]) was “Active” and the Activity (U-937 [9]) was “inactive”. The IC50 (Histone deacetylase 1) was 43.1 µM, the IC50 (Histone deacetylase 4) was 57.1 µM and the Ratio IC50 (Homo sapiens) was 0.76. The IC50 (PC-3) was 21.8 µM, the IC50 (HCT-116) was 2.73 µM and the IC50 (A549) was 86.4 µM. For the same molecule, the IC50 (HepG2) was 20.9 µM.

For `CN(C)c1ccc(/C=C/c2ccc(C(=O)NO)o2)cc1`, the Activity (U-937 [10]) was “Active”, the IC50 (Histone deacetylase 1) was 49.1 µM and the IC50 (Histone deacetylase 4) was 50.6 µM. It also gave a Ratio IC50 (Homo sapiens) of 0.97, an IC50 (PC-3) of 3.2 µM and an IC50 (A549) of 46.3 µM. The IC50 (HepG2) was 31.7 µM and the Activity (U-937 [5]) was “Active”.

In the case of `O=C(/C=C/c1ccc(/C=C/C(=O)c2ccc3ccccc3c2)o1)NO`, the Activity (U-937 [12]) is reported as “Active”, the Activity (U-937 [13]) is reported as “Active” and the IC50 (Histone deacetylase 1) is reported as 3.77 µM. The IC50 (Histone deacetylase 4) was 4.38 µM, the Ratio IC50 (Homo sapiens) was 0.9 and the IC50 (PC-3) was 15.1 µM. For the same molecule, the IC50 (HCT-116) was 2.22 µM, the IC50 (A549) was 29.4 µM and the IC50 (HepG2) was 9.93 µM. The Activity [4] was “Active”, the Activity (U-937 [5]) was “Active” and the IC50 (Histone deacetylase) was 0.63 µM.
